Compound activity deposited in PubChem BioAssay by several laboratories.
Hits are enriched below; roughly 1.4% of the tested compounds scored in any of these assays.
Tn6 DDE FP – disrupts Tn6 cyclic peptide binding to fibrin D-Dimer-E complex. P02675. Fibrin DD(E) TRITC-Tn6 fluorescence polarization displacement. inhibition, % at 8.3 µM. hit rate 0.21% among 370,000. AID 720509;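 active means inhibition above a per-campaign cutoff: mean of compounds within control limits plus 3 SD, cut at about 15% in these data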;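 further: 0% = median of all compound wells on the plate and 100% = blocking peptide control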
DDE Tn7 FP inh – disrupts Tn7 cyclic peptide binding to fibrin D-Dimer-E complex | hit rate 0.13% among 370,000 | inhibition, % at 8.3 µM | P02675 | FP displacement of FITC-Tn7 peptide from fibrin DD(E); 0% = median of compound wells per plate;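 active means inhibition above the mean of compounds falling within the control limits plus 3 SD of them, cut at about 14% in these data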;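 further: 0% = plate median of compound wells and 100% = 10 µM Aha-Tn7 peptide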
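Test system: human clot-derived fibrin DD(E) complex / Quantity: 2 µM final DD(E) protein / Incubation: 10 min plus 3 h, room temperature / Measured by: fluorescence polarization / Benchmarks: high control of 10 µM Aha-Tn7 peptide / Replicates: singlicate testing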
DAGLB inhibitor – blocks human DAGLB lipase activity; Q8NCG7; HEK293T DAGLB membrane lysate, EnzChek fluorogenic substrate; inhibition, % at 5.17 µM; hit rate 0.059% among 340,000; in the data active means inhibition above about 34%;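 further: 0% = enzyme with vehicle and 100% = wells lacking enzyme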
Target sequence (Q8NCG7 whole entry, looked up): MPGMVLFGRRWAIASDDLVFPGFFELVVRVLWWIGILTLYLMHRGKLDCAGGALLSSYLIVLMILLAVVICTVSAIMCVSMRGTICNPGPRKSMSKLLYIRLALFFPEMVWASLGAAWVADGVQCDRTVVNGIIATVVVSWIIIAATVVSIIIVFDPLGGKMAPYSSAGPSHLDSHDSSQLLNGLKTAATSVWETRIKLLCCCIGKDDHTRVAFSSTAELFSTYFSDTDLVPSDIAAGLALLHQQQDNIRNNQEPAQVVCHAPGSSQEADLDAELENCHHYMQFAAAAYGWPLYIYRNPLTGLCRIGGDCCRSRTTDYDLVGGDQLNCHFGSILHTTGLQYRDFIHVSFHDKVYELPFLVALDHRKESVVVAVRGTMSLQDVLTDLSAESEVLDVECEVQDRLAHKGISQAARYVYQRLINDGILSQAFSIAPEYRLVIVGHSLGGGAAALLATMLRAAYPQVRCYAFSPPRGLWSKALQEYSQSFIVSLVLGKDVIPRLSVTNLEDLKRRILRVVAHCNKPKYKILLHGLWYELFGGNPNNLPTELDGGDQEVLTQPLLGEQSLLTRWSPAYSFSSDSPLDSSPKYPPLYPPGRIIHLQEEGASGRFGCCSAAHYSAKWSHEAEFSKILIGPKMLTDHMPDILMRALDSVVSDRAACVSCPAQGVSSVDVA
H9c2 protect – protects H9c2 cardiomyocytes from peroxide injury; H2O2 injury protection, ATPLite, 2 h; protection from H2O2 cell death, % at 20 µM; hit rate 0.63% among 360,000;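 active means compounds giving at least 50% protection of heart cells from peroxide-induced death in the single-dose screen, raw or plate-pattern-corrected value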;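 further: 0% = DMSO wells with peroxide and 100% = DMSO wells without peroxide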
H9c2 TAG inh – reduces triacylglycerol accumulation in H9c2 cells; Nile Red lipid (TAG) fluorescence; cells loaded with 200 µM oleic acid; inhibition, % at 12.5 µM; hit rate 0.66% among 230,000;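 active means pattern-corrected inhibition of lipid staining of at least 50% with the nuclear-stain viability signal not falling by more than 50%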;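 further: 0% = DMSO wells and 100% = triacsin C control wells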
MT1-MMP act inh – blocks activation of human MT1-MMP; HT1080 RFP-PRO-GFP cells, GFP/RFP ratio fluorescence, overnight; percent of plate control window, DMSO zero; GFP/RFP ratio change, % at 20 µM; hit rate 0.061% among 360,000; AID 651647;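 active means GFP/RFP ratio change of at least 30% with cell ATP level not reduced by more than half and red fluorescence within 50% of control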
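Compound: 20 µM single dose, 1% DMSO / System: HT1080 RFP-PRO-GFP cells / Controls: DMSO and RFP-L50D-GFP cell wells / Read-out basis: GFP/RFP fluorescence ratio / Schedule: overnight compound exposure at 37 °C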
Numbers without * were called inactive; ! = not confirmed by another sample.

COc1cc2cc(CCCOC(=O)c3cccc(Br)c3)oc(=O)c2cc1OC was read as Tn6 DDE FP 3, DDE Tn7 FP inh -2, DAGLB inhibitor -11, H9c2 protect 6 and MT1-MMP act inh 6.
Screening O=C(N1CCCC1)n1ncc(-c2ccc(-c3ccccc3)cc2)n1 returned Tn6 DDE FP 8 and DDE Tn7 FP inh 11.
For Cc1nn(Cc2ccc(C(=O)N3CCN(C(=O)c4ccco4)CC3)o2)c(C)c1[N+](=O)[O-] the results were Tn6 DDE FP 3, DDE Tn7 FP inh -1, DAGLB inhibitor 1, H9c2 protect 54*, H9c2 TAG inh 16 and MT1-MMP act inh 4.
Screening CCN(CC)CCn1c(NC(=O)c2ccc(Cl)cc2)nc2ccccc21 returned Tn6 DDE FP -2, DDE Tn7 FP inh -3, DAGLB inhibitor -5, H9c2 protect 62* and MT1-MMP act inh 6.
`COc1cc(/C=C2\SC(N)=NC2=O)ccc1OCC(=O)Nc1ccccc1C` gave Tn6 DDE FP -1, DDE Tn7 FP inh 1, DAGLB inhibitor 2, H9c2 protect 54*, H9c2 TAG inh 15 and MT1-MMP act inh -1.
For N#C/C(C(N)=O)=c1/ccc2c(c1)N1C3=C(CCCC3)CC3CCCCC31N=2 (centres undefined) the results were Tn6 DDE FP -3 and DDE Tn7 FP inh -1.
Cn1nc(-c2ccccc2F)c2cc(C(=O)Nc3ccc4c(c3)OCCO4)sc21 was read as Tn6 DDE FP -8, DDE Tn7 FP inh -9, DAGLB inhibitor -1, H9c2 protect 56*, H9c2 TAG inh 34 and MT1-MMP act inh 7.
Screening Nn1c(SCC(=O)NC2CCCCC2)nnc1-c1cc(-c2ccccc2)n[nH]1 returned Tn6 DDE FP -2 and DDE Tn7 FP inh -4.
Screening O=C(OCC#CCSc1nnc(-c2cccc3ccccc23)o1)C1CC1 returned Tn6 DDE FP 4 and DDE Tn7 FP inh 7.
For Nc1nc(-c2ccccc2)c(-c2ccccc2)s1 the results were Tn6 DDE FP 12, DDE Tn7 FP inh 9, DAGLB inhibitor -3, H9c2 protect 15, H9c2 TAG inh 7 and MT1-MMP act inh -5.
COc1cc(C(=S)N2CCN(c3ccccc3Cl)CC2)cc(O)c1O was read as Tn6 DDE FP 8, DDE Tn7 FP inh -2, DAGLB inhibitor 15, H9c2 protect 85*, H9c2 TAG inh -1 and MT1-MMP act inh -1.
`Cc1sc2ncnc(N/N=C/c3ccccc3O)c2c1C` gave Tn6 DDE FP 1, DDE Tn7 FP inh -1, DAGLB inhibitor 3, H9c2 protect 54* and MT1-MMP act inh 4.
For COCCNC(=S)N(C)[C@H]1C[C@H]2c3[nH]c4c(-c5ccccc5)cccc4c3CCN2C(=O)[C@H]1[C@H](C)O the results were Tn6 DDE FP -8 and DDE Tn7 FP inh 0.
Screening CCCCOc1cccc(C(=O)NCCc2ccccc2-c2ccccc2CCC(=O)NCc2ccccc2)c1 returned Tn6 DDE FP 1 and DDE Tn7 FP inh -4.
`CCOc1ccc(NS(=O)(=O)c2ccc(N)cc2)cc1` gave Tn6 DDE FP -1, DDE Tn7 FP inh 5, DAGLB inhibitor -1, H9c2 protect -14, H9c2 TAG inh 17 and MT1-MMP act inh 0.
`COC(=O)[C@]12C[C@H](CC(=O)NCc3ccc(C)o3)C(=O)N(Cc3ccc(Cl)cc3Cl)C1=C[C@H](C(C)(C)C)O[C@@H]2C` gave Tn6 DDE FP 0 and DDE Tn7 FP inh 0.
For O=c1c2ccccc2nc(SCc2cn3ccsc3n2)n1-c1ccccc1 the results were Tn6 DDE FP 2, DDE Tn7 FP inh -2, DAGLB inhibitor 0, H9c2 protect 18, H9c2 TAG inh 12 and MT1-MMP act inh -3.
Screening N#C/C(=C\c1ccc(O)c(O)c1)C(=O)N1CCc2ccccc21 returned Tn6 DDE FP 2, DDE Tn7 FP inh -5, DAGLB inhibitor 34, H9c2 protect 77*, H9c2 TAG inh -2 and MT1-MMP act inh -28.
For CCC(=O)OC1(C)C(=O)C=C2C=C(CCCC(=O)OC)OC=C2C1=O (centres undefined) the results were Tn6 DDE FP 7, DDE Tn7 FP inh 2, DAGLB inhibitor -4, H9c2 protect -4 and MT1-MMP act inh -3.
For COCCS(=O)(=O)N(Cc1ccccc1)[C@H](C(=O)OC)C(C)C the results were Tn6 DDE FP 2, DDE Tn7 FP inh 0, DAGLB inhibitor 2, H9c2 protect -3, H9c2 TAG inh -16 and MT1-MMP act inh -1.
`CCCCCCCCCCCCCCCC[n+]1ccccc1` gave Tn6 DDE FP -2, DDE Tn7 FP inh 2, DAGLB inhibitor 6, H9c2 protect -41, H9c2 TAG inh 54*! and MT1-MMP act inh -7.
Screening COc1ccc(Cl)cc1-c1nc(-c2ccc(NC(=O)c3cccs3)cc2)no1 returned DAGLB inhibitor -5, H9c2 protect 56* and MT1-MMP act inh 7.
Screening CN(C)Cc1cc(O)c(CN(C)C)cc1O returned Tn6 DDE FP -1, DDE Tn7 FP inh -3, DAGLB inhibitor 0, H9c2 protect 61*, H9c2 TAG inh -5 and MT1-MMP act inh -5.
Cc1ccc(C)c(NC(=O)CCC(=O)N/N=C/c2cc([N+](=O)[O-])ccc2O)c1 was read as Tn6 DDE FP -4, DDE Tn7 FP inh 6, DAGLB inhibitor 10, H9c2 protect 64*, H9c2 TAG inh 4 and MT1-MMP act inh -1.
`CN(C)CCNC(=O)c1cccc2nc3c(ccc4ccccc43)nc12` gave Tn6 DDE FP 1, DDE Tn7 FP inh -1, DAGLB inhibitor -1, H9c2 protect -20, H9c2 TAG inh 51* and MT1-MMP act inh 5.
`O=C(CCc1nc2ccccc2c(=O)[nH]1)Nc1nnc(SCc2ccc(Cl)cc2)s1` gave Tn6 DDE FP -6, DDE Tn7 FP inh -3, DAGLB inhibitor 2, H9c2 protect -3, H9c2 TAG inh 0 and MT1-MMP act inh -4.
O=C1N[C@H]2CC=C[C@H]2Nc2ccccc21 was read as Tn6 DDE FP 1, DDE Tn7 FP inh 0, DAGLB inhibitor -1, H9c2 protect 51*, H9c2 TAG inh -4 and MT1-MMP act inh 2.
Screening Cc1occc1-c1nnc(SCC(=O)NCc2ccc(Cl)cc2)n1-c1ccccc1 returned Tn6 DDE FP 4 and DDE Tn7 FP inh 4.
Cc1[nH]n(-c2nc(-c3ccc(Cl)cc3)cs2)c(=O)c1N=Nc1ccc(O)cc1 was read as Tn6 DDE FP 3, DDE Tn7 FP inh -8, H9c2 protect 80* and MT1-MMP act inh 9.
For CCCNC(=O)c1ccc(N2CCC3(CC2)CC(c2ccccc2)=NO3)c(NC(=O)c2ccco2)c1 the results were Tn6 DDE FP -9, DDE Tn7 FP inh -2, DAGLB inhibitor -2, H9c2 protect 90*, H9c2 TAG inh 18 and MT1-MMP act inh -3.
